Shown are actives, neighbours in structure and some others; about 2.2% of the full set was active somewhere.
FGF22 binding: shifts melting point of recombinant human FGF22 | activity (Tm shift, normalised), % at 9.99 µM | Q9HCT0 | recombinant FGF22 thermal shift, SYPRO orange fluorescence; percent of sucrose octasulfate shift, DMSO zero | hit rate 1.5% among 340,000;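 active means mean Tm shift, scaled 0 neutral to 100 positive control, at about 1.3% or above, every replicate too, limit read from the data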
Target sequence (Q9HCT0 whole entry, looked up): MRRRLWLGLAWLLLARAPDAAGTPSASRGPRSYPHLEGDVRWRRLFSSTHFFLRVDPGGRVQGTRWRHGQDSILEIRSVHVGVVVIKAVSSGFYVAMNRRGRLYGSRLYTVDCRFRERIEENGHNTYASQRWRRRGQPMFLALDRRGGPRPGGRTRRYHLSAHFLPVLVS
Jurkat NFkB inh: lowers PMA/ionomycin-induced NF-kB signal in Jurkat cells | hit rate 0.53% among 330,000 | inhibition, % at 4 µM | PMA/ionomycin-induced NF-kB luciferase reporter, luminescence; in the data active means inhibition above about 50%
NR2E3 ag-1: activates human NR2E3 receptor | Q9Y5X4 | CHO-S Gal4-NCOR/VP16-NR2E3 two-hybrid, luciferase | inhibition of corepressor binding, % at 3.98 µM | hit rate 0.35% among 360,000 | AID 602229;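 active means inhibition above the mean of all tested compounds plus 3 SD, cut at about 70% in these data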;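 further: higher means lower luciferase signal from less NR2E3 corepressor binding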
Target sequence (Q9Y5X4 whole entry, looked up, the tested form may be a part): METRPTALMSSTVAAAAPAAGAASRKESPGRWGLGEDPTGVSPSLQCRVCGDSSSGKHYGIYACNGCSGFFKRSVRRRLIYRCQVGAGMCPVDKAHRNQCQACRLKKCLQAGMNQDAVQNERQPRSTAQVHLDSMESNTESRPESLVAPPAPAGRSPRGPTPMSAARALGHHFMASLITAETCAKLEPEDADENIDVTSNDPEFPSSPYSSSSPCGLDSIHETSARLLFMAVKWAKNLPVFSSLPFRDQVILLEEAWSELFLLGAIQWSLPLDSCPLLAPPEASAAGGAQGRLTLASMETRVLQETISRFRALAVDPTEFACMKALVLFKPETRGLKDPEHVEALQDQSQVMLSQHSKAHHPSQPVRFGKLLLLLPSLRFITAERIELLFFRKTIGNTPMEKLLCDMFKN
NR2E3 ag-2: agonists of human nuclear receptor NR2E3; AID 2300; hit rate 0.12% among 320,000; Q9Y5X4; inhibition of corepressor binding, % at 4.78 µM; GST-NR2E3/biotin-RetCOR TR-FRET, 1536-well;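 active means percent inhibition above the cutoff of mean plus 3 SD of all tested compounds, set per screening campaign, cut at about 20% in these data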
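System: GST-NR2E3 and biotin-RetCOR proteins; probe or stimulus: 7 nM biotin-RetCOR; doses: compound at 4.8 µM, single dose; schedule: Compound–protein incubation for 5 h at 4 °C; detection: time-resolved FRET; read-out: percent inhibition; controls: biotin wells as high control, 0.6% DMSO wells as low control; format: 1536-well plates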
miR122 inh: inhibitors of miR-122 in Huh7 cells; Huh7 miR-122 Renilla luciferase sensor, 48 h; neutral wells = 0, positive control = 100; activation (reporter increase), % at 12.5 µM; hit rate 0.3% among 340,000; AID 602342;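 active means mean replicate activation score at least 90 and every replicate individually at or above 90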;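 further: higher luciferase means less miR-122 activity so hits act as miR-122 inhibitors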
697 NFkB inh: inhibitors of the PMA/ionomycin-induced NF-kB reporter in 697 B cells; 697 B-cell NF-kB luciferase reporter, 16 h; inhibition, % at 4 µM; hit rate 0.33% among 330,000; AID 435022; in the data active means inhibition above about 35%
A number is an active result; – = inactive; · = no result given; ! = not active in a repeat; [ ] = dose if it differs, or a comment.

SMILES | FGF22 binding | Jurkat NFkB inh | NR2E3 ag-1 | NR2E3 ag-2 | miR122 inh | 697 NFkB inh
CN(CC(=O)NC1CCN(Cc2ccccc2)CC1)S(=O)(=O)c1ccc2c(c1)c(=O)n(C)c(=O)n2C | 43.2 | – | – | – | · | –
CS(=O)(=O)N1CCc2cc(S(=O)(=O)N3CCCCC3)ccc21 | 42.9 | – | – | – | – | –
Cc1ccc(S(=O)(=O)Nc2ccc3ccccc3c2[N+](=O)[O-])cc1 | – | · | – | · | – | ·
COC(=O)c1ccc(-c2cc3onc(-c4ccccc4)c3c(=O)n2C)cc1 | – | – | – | – | – | –
CNC(=O)C[C@H]1CC[C@@H]2[C@H](COc3ccc(NC(=O)c4cscn4)cc3C(=O)N2C)O1 | – | · | · | · | – | ·
Cc1ccccc1NC(=S)NC12CN3CN(CN(C3)C1)C2 | 43.9 | – | – | – | · | –
Cc1noc(C)c1S(=O)(=O)Nc1ccc2c(c1)C(=O)N([C@@H](C)CO)C[C@@H](C)[C@@H](CN(C)C(=O)NC1CCCCC1)OCCCC[C@H](C)O2 | – | · | · | · | – | ·
C[C@@H]1CN([C@@H](C)CO)S(=O)(=O)c2ccc(C#C[C@@H](C)O)cc2O[C@H]1CN(C)C(=O)CC1CC1 | – | · | · | · | – | ·
COc1ccccc1-c1cn(CC[C@H]2CC[C@H](NS(=O)(=O)c3ccccc3C)[C@@H](CO)O2)nn1 | – | · | · | · | · | ·
CCNC(=O)COC(=O)/C=C/c1cccc([N+](=O)[O-])c1 | 43 | – | – | – | · | –
O=C(Nc1cc(Cl)ccc1-n1cncn1)c1ccc(Br)o1 | 13 | – | – | – | · | –
CC(C)c1nc(SCC(=O)c2ccc(F)cc2)c2ccccc2n1 | 43.1 | – | – | – | · | –
CC(C)[C@H](C)NC(=O)N(C)C[C@H]1OCc2ccccc2-c2ccccc2C(=O)N([C@H](C)CO)C[C@@H]1C | – | · | · | · | · | ·
CCCOC(=O)c1ccc(NC(=O)c2ccccc2[N+](=O)[O-])cc1 | 43 | – | – | – | · | –
Cc1ccc(NC(=O)Nc2nnc(-c3ccccc3)o2)cc1 | – | – | – | – | · | –
CCOC(=O)c1cc(-c2cccnc2)nn1-c1ccccc1C | 44 | – | – | – | – | –
O=C(C[C@@H]1CC[C@H]2[C@@H](COC[C@H](O)CN2C(=O)c2ccc(F)cc2)O1)Nc1ccc(-c2ccccc2)cc1 | – | · | · | · | – | ·
Cc1ccc(C(=O)COC(=O)c2ccc3c(c2)C(=O)N(c2cccc4ncccc24)C3=O)cc1 | – | – | – | – | · | –
Cc1noc(C)c1S(=O)(=O)Nc1ccc2c(c1)C(=O)N([C@@H](C)CO)C[C@@H](C)[C@@H](CN(C)Cc1ccc3c(c1)OCO3)OCCCC[C@H](C)O2 | – | · | · | · | – | ·
C[C@H]1CN([C@@H](C)CO)C(=O)c2cccc(NC(=O)C3CCCCC3)c2O[C@H]1CN(C)Cc1ccccc1 | – | · | · | · | – | ·
CO[C@H]1CN(C)C(=O)c2ccc(NC(C)=O)cc2OC[C@@H](C)N(CCC(F)(F)F)C[C@@H]1C | – | · | · | · | – | ·
COc1ccc(CCNC(=O)CCCn2c(=S)[nH]c3ccsc3c2=O)cc1OC | 43 | · | – | · | – | ·
O=C(NNS(=O)(=O)c1ccc(Cl)cc1)c1cccs1 | – | – | – | – | 116 | –
O=c1sc2ccccc2c(=O)n1Cc1ccccc1F | 43 | – | – | – | · | –
Cc1ccc(-c2cnc3n2CCCCC3)cc1 | – | – | – | – | · | –
SMILES | FGF22 binding | Jurkat NFkB inh | NR2E3 ag-1 | NR2E3 ag-2 | miR122 inh | 697 NFkB inh
CCOc1ccc(S(=O)(=O)NCCC(=O)OCC(=O)NC(=O)c2cccn2C)cc1 | 44 | – | – | · | – | –
O=C(Nc1cccc(F)c1)/C(=C\c1cccnc1)NC(=O)c1ccco1 | 44 | – | – | – | · | –
CO[C@@H]1CN(C)C(=O)c2ccc(NC(=O)c3ccccc3)cc2OC[C@@H](C)N(C(C)=O)C[C@H]1C | – | · | · | · | – | ·
COc1ccc(CNCC(O)(c2ccccc2)c2ccccc2)cc1OC | 43 | – | – | – | · | –
COC(=O)CC#N | – | – | – | – | – | –
CC(=O)c1c(C)[nH]c(C(=O)Nc2ccc(C)c(S(=O)(=O)N(C)C)c2)c1C | – | · | – | – | – | ·
CNS(=O)(=O)c1ccc(NC(=S)Nc2ccc3c(c2)OCO3)cc1 | 43 | – | – | – | · | –
COc1cccc(-c2ccc(C#N)c(=O)[nH]2)c1 | 43 | – | – | – | · | –
C[C@@H]1CN([C@@H](C)CO)C(=O)Cc2cc(NS(=O)(=O)c3ccccc3)ccc2O[C@@H]1CN(C)S(C)(=O)=O | – | · | · | · | – | ·
O=C(Cc1ccccn1)NCC[C@@H]1CC[C@@H](NC(=O)Nc2ccccc2)[C@H](CO)O1 | – | · | · | · | · | ·
O=C(C[C@H]1CC[C@H](NS(=O)(=O)c2ccccc2)[C@@H](CO)O1)NCc1ccccc1F | – | · | · | · | · | ·
O=C(NCC[C@@H]1CC[C@H](NC(=O)c2cccnc2)[C@@H](CO)O1)Nc1ccc(F)cc1 | – | · | · | · | · | ·
Cc1sc2nc(CN3CCCC3)nc(N3CCN(C(=O)c4ccco4)CC3)c2c1C | 44 | – | – | – | · | –
Cc1oc(-c2ccccc2F)nc1CS(=O)CC(=O)NCc1ccccn1 (configuration not stated) | 44 | – | – | – | – | –
NS(=O)(=O)c1ccc(NC(=O)COC(=O)c2cnccn2)cc1 | 43 | – | – | – | – | –
O=C(c1ccccn1)N1CCN(S(=O)(=O)c2ccccc2)CC1 | 43 | – | – | – | – | –
COc1ccccc1-c1ccc([C@H]2[C@@H](CO)N(C(=O)C3CC3)C23CN(C(C)=O)C3)cc1 | – | · | · | · | · | ·
CNC[C@H]1Oc2cc(C#CCN(C)C)ccc2S(=O)(=O)N([C@@H](C)CO)C[C@H]1C | – | · | · | · | – | ·
CCOC(=O)c1cnc(-n2nc(C)cc2C)nc1NCc1ccc2c(c1)OCO2 | · | – | 82 | – | – | –
CC1(C)CC(NCCN2CCN(C3=CC(=C(C#N)C#N)CC(C)(C)C3)CC2)=CC(=C(C#N)C#N)C1 | 44.7 | – | – | – | · | –
Cc1ccc(S(=O)(=O)N(C)C[C@@H]2OCCCC[C@@H](C)Oc3ccc(N(C)C)cc3C(=O)N([C@H](C)CO)C[C@@H]2C)cc1 | · | · | · | · | – | ·
COc1ccc(NS(=O)(=O)c2cccc(NC(=O)c3ccc(S(=O)(=O)N4CCCCCC4)cc3)c2)cc1 | · | – | 83 | – | – | –

From PubChem
